Our source for the IC50 and Activity values is ChEMBL document CHEMBL4177684, “Design, synthesis, and biological evaluation of hydantoin bridged analogues of combretastatin A-4 as potential anticancer agents” (Bioorg Med Chem, 2017).

A value given as a limit tells only on which side of the number the result lay.

One series concerns HeLa. Put plainly: Antiproliferative activity against human HeLa cells by MTT assay. Format: functional, cell-based. In a few lines:
(§1)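 Growth inhibition rate calculated per compound. IC₅₀ derived by curve fitting.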

For the next series, the system named is A2780. Put plainly: Antiproliferative activity against human A2780 cells by MTT assay. Format: functional, cell-based. The method in brief: as §1
Another series concerns MDA-MB-231. The experiment in a line: Antiproliferative activity against human MDA-MB-231 cells by MTT assay. Format: functional, cell-based. In a few lines: as §1
Series [1] in a line: Inhibition of pig brain tubulin polymerization measured every 1 min for 20 mins by spectrophotometric analysis. On the set-up: species or system Sus scrofa.
Series [2] can be described thus: Cytotoxicity against HOSEC at 10 uM by MTT assay relative to control. As to conditions: human.
Series [3] in a line: Cytotoxicity against HOSEC at 50 uM by MTT assay relative to control. As to conditions: human.
For the next series, the system named is HCT-116. The experiment in a line: Antiproliferative activity against human HCT116 cells by MTT assay. Format: functional, cell-based. The method in brief: as §1

In the case of `COc1ccc(N2C(=S)NC(=O)C2c2cc(OC)c(OC)c(OC)c2)cc1` (stereo unspecified), the IC50 in the series with HeLa and in the series with A2780 was over 50000 nM throughout.

For the compound `COc1ccc(/C=C\c2cc(OC)c(OC)c(OC)c2)cc1O` [COMBRETASTATIN A4], the half-inhibitory concentration (IC50) amounted to 7 nM with HeLa, 5 nM with A2780, 2 nM with MDA-MB-231 and 6.6 µM in series [1].

Turning to `CC(=O)O[C@H]1C(=O)[C@@]2(C)[C@H]([C@H](OC(=O)c3ccccc3)[C@]3(O)C[C@H](OC(=O)[C@H](O)[C@@H](NC(=O)c4ccccc4)c4ccccc4)C(C)=C1C3(C)C)[C@]1(OC(C)=O)CO[C@@H]1C[C@@H]2O` [PACLITAXEL], the Activity in series [2] is on record as 51%; in series [3], 94%.

For `COc1ccc(N2C(=O)NC(=O)C2c2cc(OC)c(OC)c(OC)c2)cn1` (stereo unspecified), the IC50 in the series with HeLa and in the series with A2780 was over 50000 nM throughout.

`COc1ccc(N2C(=S)NC(=O)C2c2cc(OC)c(OC)c(OC)c2)cc1O` (stereo unspecified): the IC50 with HeLa and with A2780 was over 50000 nM throughout.

With `COc1ccc(N2C(=O)NC(=O)C2c2cc(OC)c(OC)c(OC)c2)cc1N` (stereo unspecified), the 50% inhibitory concentration (IC50) amounted to 584 nM with HeLa, 283 nM in the series on A2780, 232 nM with HCT-116 and 311 nM in the series on MDA-MB-231.

Consider `COc1cc(C2C(=O)NC(=O)N2c2ccc3ncccc3c2)cc(OC)c1OC` (stereo unspecified), for which the IC50 in the series with HeLa and with A2780 was over 50000 nM throughout.

As to `COc1ccc(N2C(=O)N(C)C(=O)C2c2cc(OC)c(OC)c(OC)c2)cc1F` (stereo unspecified), the IC50 with HeLa came to 516 nM; in the series on A2780, 555 nM; with HCT-116, 527 nM; in the series on MDA-MB-231, 452 nM.

For the compound `COc1cc(C2C(=O)NC(=O)N2c2ccc3[nH]ccc3c2)cc(OC)c1OC` (stereo unspecified), the values for the IC50 in the series with HeLa and in the series with A2780 were over 50000 nM and 8410 nM, respectively.

Turning to `COc1cc(C2C(=O)NC(=O)N2c2ccc(C)c([N+](=O)[O-])c2)cc(OC)c1OC` (stereo unspecified), the results for the half-maximal inhibitory concentration (IC50) in the series on HeLa and in the series on A2780 were 5450 nM and 2890 nM, respectively.

On to `COc1cc(C2C(=O)NC(=O)N2c2ccc(C)c(C)c2)cc(OC)c1OC` (stereo unspecified), for which the IC50 with HeLa was 620 nM; in the series on A2780, 627 nM; in the series with HCT-116, 475 nM; with MDA-MB-231 it was 835 nM.

Take `COc1ccc(N2C(=O)N(C)C(=O)[C@H]2c2cc(OC)c(OC)c(OC)c2)cc1N`: the IC50 is 81 nM in the series with HeLa, 97 nM with A2780, 157 nM in the series with HCT-116 and 125 nM in the series with MDA-MB-231.

For `COc1cc(C2C(=O)NC(=O)N2c2ccccc2)cc(OC)c1OC` (stereo unspecified), the half-maximal inhibitory concentration (IC50) in the series on HeLa and with A2780 was over 50000 nM each time.

With `COc1ccc(C2C(=O)NC(=O)N2c2cc(OC)c(OC)c(OC)c2)cc1O` (stereo unspecified), the 50% inhibitory concentration (IC50) in the series on HeLa and with A2780 was over 50000 nM throughout.

Take `COc1ccc(N2C(=O)NC(=O)C2c2cc(OC)c(OC)c(OC)c2)cc1` (stereo unspecified): the IC50 is 2820 nM with HeLa and 2140 nM in the series with A2780.

With `COc1ccc(N2C(=O)N(C)C(=O)[C@@H]2c2cc(OC)c(OC)c(OC)c2)cc1N`, the half-maximal inhibitory concentration (IC50) turned out to be 399 nM with HeLa, 305 nM in the series on A2780, 355 nM with HCT-116 and 582 nM with MDA-MB-231.

For the compound `COc1ccc(N2C(=O)N(C)C(=O)C2c2cc(OC)c(OC)c(OC)c2)cc1O` (stereo unspecified), the IC50 in the series on HeLa was 429 nM; in the series on A2780, 353 nM; in the series on HCT-116, 386 nM; in the series on MDA-MB-231, 301 nM.

Take `COc1cc(C2C(=O)NC(=O)N2c2ccc3c(ccn3S(=O)(=O)c3ccc(C)cc3)c2)cc(OC)c1OC` (stereo unspecified): the IC50 in the series on HeLa and in the series on A2780 was over 50000 nM each time.

Take `COc1ccc(C2C(=O)NC(=O)N2c2cc(OC)c(OC)c(OC)c2)cc1` (stereo unspecified): the half-maximal inhibitory concentration (IC50) in the series with HeLa and with A2780 was over 50000 nM in each case.

In the case of `COc1cc(C2C(=O)NC(=O)N2c2cc(OC)c(OC)c(OC)c2)cc(OC)c1OC` (stereo unspecified), the IC50 in the series on HeLa and with A2780 was over 50000 nM throughout.

Regarding `CCN1C(=O)C(c2cc(OC)c(OC)c(OC)c2)N(c2ccc(OC)c(N)c2)C1=O` (stereo unspecified), the IC50 with HeLa was found to be 3300 nM; with A2780, 1910 nM.

`COc1cc(C2C(=O)NC(=O)N2c2cccc(O)c2)cc(OC)c1OC` (stereo unspecified): the 50% inhibitory concentration (IC50) with HeLa and in the series on A2780 was over 50000 nM in each case.

For the compound `COc1cc(C2C(=O)N(C)C(=O)N2c2ccc(C)c(N)c2)cc(OC)c1OC` (stereo unspecified), the IC50 in the series with HeLa is 631 nM; in the series on A2780 it was 679 nM; in the series on HCT-116, 681 nM; with MDA-MB-231 it was 1190 nM.

As for `COc1cc(C2C(=O)N(C)C(=O)N2c2ccc(C)c(C)c2)cc(OC)c1OC` (stereo unspecified), the IC50 in the series on HeLa is 363 nM; in the series with A2780 it was 533 nM; in the series with HCT-116 it was 307 nM; in the series on MDA-MB-231, 493 nM.

As for `COc1ccc(N2C(=O)NC(=O)C2c2cc(OC)c(OC)c(OC)c2)cc1OS(=O)(=O)F` (stereo unspecified), the IC50 in the series with HeLa was found to be 6760 nM; in the series with A2780, 4520 nM.

For the compound `COc1ccc(N2C(=O)N(CCO)C(=O)C2c2cc(OC)c(OC)c(OC)c2)cc1N` (stereo unspecified), the IC50 in the series on HeLa is 3600 nM; in the series on A2780, 6620 nM.

Take `COc1ccc(N2C(=O)NC(=O)C2c2cc(OC)c(OC)c(OC)c2)cc1O` (stereo unspecified): the IC50 with HeLa worked out at 665 nM; with A2780, 815 nM; with HCT-116, 945 nM; with MDA-MB-231 it was 768 nM.

On to `COc1ccc(N2C(=O)NC(=O)C2c2cc(OC)c(OC)c(OC)c2)cc1F` (stereo unspecified), for which the IC50 stood at 771 nM with HeLa, 745 nM in the series with A2780, 630 nM in the series on HCT-116 and 727 nM with MDA-MB-231.

`COc1cc(C2C(=O)NC(=O)N2c2ccc(C)c(N)c2)cc(OC)c1OC` (stereo unspecified): the IC50 in the series on HeLa stood at 933 nM; in the series on A2780, 1050 nM; with HCT-116, 988 nM; with MDA-MB-231 it was 1170 nM.

`COc1ccc(N2C(=O)NC(=O)C2c2cc(OC)c(OC)c(OC)c2)cc1[N+](=O)[O-]` (stereo unspecified): the IC50 with HeLa came to 4740 nM; in the series with A2780 it was 9700 nM.

Regarding `COc1cc(C2C(=O)NC(=O)N2c2cnc3ccccc3c2)cc(OC)c1OC` (stereo unspecified), the 50% inhibitory concentration (IC50) in the series on HeLa and with A2780 was over 50000 nM each time.
